Assay outcomes: PubChem BioAssay, several laboratories
CSN inh: inhibitors of human CSN-mediated cullin deneddylation; Purified CSN, SCF-Nedd8-OG deneddylation, fluorescence polarization; inhibition, % at 12.5 µM; 360,000 tested, 0.38% active;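 active means pattern-corrected inhibition above about 35%, with an unprinted fluorescence ratio check between 0.5 and 1.5, limit read from the data, passing the limit was not always enough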;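 further: 0% = enzyme with substrate and 100% = substrate without enzyme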
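Material: purified human Csn5 enzyme expressed in HEK293T cells / Medium: Tris buffer pH 7.5, NaCl, DTT, Tween-20, trehalose, ovalbumin / Compound dosing: 12.5 µM single point / Schedule: 90 min incubation of compound, enzyme and substrate at room temperature / Signal: fluorescence polarization of the substrate / Control set: no-enzyme wells high, enzyme-with-substrate wells low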
Rpn11 block: inhibitors of human proteasome Rpn11; 360,000 tested, 0.59% active; human 26S proteasome, Ub4-pepOG fluorescence polarization; 20S core pre-blocked with epoxomicin; calls only at 20 µM; O00487;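 active means inhibition at 20 µM, scaled to each plate's controls, above about 33%, limit read from the data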
HNF4A DNA FP: change in binding of human HNF4 alpha to DNA | P41235 | activity change, % at 10 µM | 360,000 tested, 0.3% active | HNF4a-FITC DNA binding, fluorescence polarization, 1 h; in the data active means activity change above about 30%, passing the limit was not always enough
Target sequence (P41235 whole entry, looked up): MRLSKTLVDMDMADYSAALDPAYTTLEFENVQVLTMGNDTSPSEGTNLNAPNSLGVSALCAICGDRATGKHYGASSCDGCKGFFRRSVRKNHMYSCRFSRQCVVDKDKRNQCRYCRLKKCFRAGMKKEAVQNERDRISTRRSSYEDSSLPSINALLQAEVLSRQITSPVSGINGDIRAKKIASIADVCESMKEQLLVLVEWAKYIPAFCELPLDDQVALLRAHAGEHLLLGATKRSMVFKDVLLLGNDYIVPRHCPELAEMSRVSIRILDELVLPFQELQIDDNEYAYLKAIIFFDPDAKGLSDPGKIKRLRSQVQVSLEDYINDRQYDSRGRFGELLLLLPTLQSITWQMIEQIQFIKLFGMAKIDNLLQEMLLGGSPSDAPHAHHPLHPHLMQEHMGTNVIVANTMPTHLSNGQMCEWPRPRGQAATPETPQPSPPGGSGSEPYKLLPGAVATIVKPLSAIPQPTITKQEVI
PKA-R2B activ: PKA-R2B complex activation | 340,000 tested, 0.079% active | activation, % at 11.4 µM | PKA-R2B holoenzyme dissociation, Cy5-IP20 fluorescence polarization; R2B truncated from residue 108, S112A mutant; 0% DMSO only, 100% 113 µM cGMP;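 active means activation above a cutoff set at the mean over all compounds plus 3 SD, cut at about 18% in these data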;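 further: higher means more holoenzyme dissociation and a rise in polarization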
PKA-R1A act: activators of PKA-R1A complex. P00514+P68181. PKA-R1A dissociation, Cy5-IP20 fluorescence polarization; scaled: DMSO 0%, 113 µM cGMP 100%. activation, % at 11.4 µM. 340,000 tested, 0.083% active;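 active means percent activation above the mean of all tested compounds plus 3 SD, cut at about 19% in these data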;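 further: higher means more PKAc released from R1A so a rise in polarization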
TPT1 inh: C. albicans TPT1 enzyme inhibition; recombinant caTPT1, FP RNA substrate dephosphorylation; inhibition, % at 5 µM; 300,000 tested, 0.81% active;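 active means inhibition above the mean of all tested compounds plus 3 SD, set per screening campaign, cut at about 24% in these data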;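 further: plate controls were DMSO alone for no effect and ferristatin control at 100 nM for full effect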
* hit, by the source's call; i = inactive; x = no result shown; + = active, no number. This is a sample that favours compounds with a hit; in the whole collection about 1.6% have one here.

SMILES	CSN inh	Rpn11 block	HNF4A DNA FP	PKA-R2B activ	PKA-R1A act	TPT1 inh
CCOC(=O)c1c(NC(=O)c2ccc(S(=O)(=O)N3CCOCC3)cc2)sc2c1CCN(C)C2	1	i	6	0	-3	5
Cc1ccc(-c2nc3ncccn3c2Nc2ccc3c(c2)OCCO3)o1	-2	i	38*	-10	-1	-2
Cc1cccc(NC(=S)N2CCC(NC(=O)C3CCCCC3)CC2)c1	0	i	1	-2	0	0
O=C(O)CC12C[C@H]3C[C@@H](C1)CC(n1ncc(N4CCN(c5ccccc5)CC4)c(Cl)c1=O)(C3)C2	-1	i	5	-6	4	1
O=C(N/N=C/c1ccc2c(c1)OCO2)c1ccc(COCC(F)(F)C(F)F)cc1	-2	+	0	11	8	0
CCOC(=O)C1=C(O)/C(=C\c2ccc(O)c(OCC)c2)N=C1C	11	i	-2	4	5	3
COc1ccc(C(=O)OCC(=O)NCCN2C(=O)CSC2=O)cc1[N+](=O)[O-]	0	i	0	-15	2	x
CC[C@H](C)/C=C/C1=CC2=C(Cl)C(=O)[C@@]3(C)OC(=O)C(C(=O)[C@H](C)[C@@H](C)O)=C3C2=CO1	49*	i	1	-6	-1	1
CC(CCC(C)C(C)(C)C)[C@@H]1CC[C@H]2C3C[C@H](OS(O)(=S)=S)[C@H]4C[C@H](OS(O)(=S)=S)[C@@H](OS(O)(=S)=S)C[C@]4(C)[C@H]3CC[C@]12C (stereo partly specified) (tested in a mixture with another compound)	35*	+	-82	13	-1	x
O=C1CSC(=S)N1N=Cc1c(O)ccc2ccccc12	28	x	93*	-3	3	x
COc1cccc(-n2nc3c(-n4ncc(C#N)c4N)nnc(C)c3c2C)c1	58*	i	6	-5	-14	1
Fc1cc(Cl)cc2ccc(-c3ccccc3)nc12	103*	i	-1	x	x	x
COc1ccc(C2C(C#N)=C(N)N(c3ccccc3)C3=C2C(=O)CCC3)cc1Cn1cc([N+](=O)[O-])cn1 (stereo unspecified)	4	i	10	-2	-7	9
COc1nc(N(C)S(=O)(=O)c2ccc(C)cc2)nc(C)c1Br	0	i	-2	-6	1	1
CC1(S(=O)(=O)O)CC(=O)c2ccccc2C1=O (stereo unspecified)	3	i	-3	2	-8	0
CCN(CC)C(=O)C1=C(C)N(Cc2ccc(C(C)(C)C)cc2)C(=O)C(CC(=O)NC(c2ccccc2)c2ccccc2)C1 (stereo unspecified)	+	i	5	-4	-13	x
CCOC(=O)C1=C(C)N=c2s/c(=C\c3cc(OC)c(OC)c(OC)c3)c(=O)n2C1/C=C/c1ccccc1 (stereo unspecified)	10	i	3	-11	-1	4
O=C(c1cnc(Cc2c[nH]c3ccccc23)c(I)c1)N1CCN(Cc2ccccc2)CC1	42*	i	1	x	x	x
CC1CC(=O)N(c2ccc(NCc3ccc(Cl)cc3)c([N+](=O)[O-])c2)C1=O (stereo unspecified)	39*	x	-3	-4	-3	1
OCC[C@@H]1C[C@H](O)[C@@H](O)[C@]2(OCc3ccccc32)O1	-1	i	-4	-16	1	-2
Cc1ccc(C2=NOC(C)(c3nnc(-c4ccc(Cl)cc4)o3)C2)cc1 (stereo unspecified)	1	i	36*	-3	-3	0
Cc1nn(CC(=O)NCc2cccnc2)c(C)c1[N+](=O)[O-]	0	i	-1	5	-1	0
COc1ccc2c(CN3CCN(c4ccccc4OC)CC3)cc(=O)oc2c1	74*	i	11	x	x	x
O=C(Oc1c(Cl)cc(Cl)c2cccnc12)c1cccc([N+](=O)[O-])c1	-4	+	1	-12	-8	-2
CC(C)(OC(=O)c1ccc(F)cc1)c1cc2ccccc2c(=O)o1	1	i	-2	-7	-4	x
O=C(Nc1cccnc1)c1cc2c(ccc3ccccc32)o1	31	+	3	-6	-8	1
CC(C)=N/N=C(\c1cccc([N+](=O)[O-])c1)C12CN3CN(CN(C3)C1)C2	-1	i	3	-5	1	1
COc1ccccc1NC(=O)C12CCC(C)(C(=O)C1)C2(C)C (stereo unspecified)	0	i	-2	0	-8	-5
